Measured values: ChEMBL document CHEMBL1144747, “(Phenylpiperazinyl-butyl)oxindoles as selective 5-HT7 receptor antagonists” (J Med Chem, 2008)
Calls of active or inactive are those of the source. No cut-off for these calls is given here.

Columns and labels:
[1] = molecular target: T1, 5-hydroxytryptamine receptor 1A (Rattus norvegicus) (UniProt P19327); experiment: Displacement of [3H]8-OH-DPAT from 5HT1A receptor in rat frontal cortex membrane at 0.1 uM; assay type: cell membranes
T1 sequence (whole entry): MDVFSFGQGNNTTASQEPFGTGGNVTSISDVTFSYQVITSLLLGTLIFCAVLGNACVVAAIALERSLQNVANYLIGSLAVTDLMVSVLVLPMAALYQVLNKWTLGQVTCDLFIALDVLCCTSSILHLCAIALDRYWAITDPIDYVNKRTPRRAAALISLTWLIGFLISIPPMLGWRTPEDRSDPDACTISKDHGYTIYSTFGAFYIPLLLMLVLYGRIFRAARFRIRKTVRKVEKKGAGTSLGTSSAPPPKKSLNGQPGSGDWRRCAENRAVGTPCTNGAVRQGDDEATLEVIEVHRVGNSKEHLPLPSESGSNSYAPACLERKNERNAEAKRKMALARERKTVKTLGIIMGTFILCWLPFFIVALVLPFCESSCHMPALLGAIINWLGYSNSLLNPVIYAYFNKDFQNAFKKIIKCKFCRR
How it was run: (§1)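 Rat tissue homogenized in 50 mM Tris-HCl pH 7.7, washed by repeated 40000g spins with a 10 min 37 °C incubation. Buffer: Tris-HCl, 6.66 mM CaCl2, 16.66 µM pargyline, 0.166% ascorbate. Labelled with 1.5 nM [3H]8-OH-DPAT, 45 min at 25 °C; nonspecific with 10 µM 5-HT. GF/B filtration, then scintillation counting; percent inhibition.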

Rattus norvegicus [2] = experiment: Anxiolytic activity in ip dosed Wistar rat assessed as number of punished licks for 5 mins by conflict drinking test; assay type: functional; settings: read-out: MED
How it was run: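 Modified Vogel test in male Wistar rats, 160–180 g, water-deprived 48 h and fasted 24 h. Dosed ip 30 min before test. After a 30 s free-drinking period, 600 µA, 0.6 s shocks came through the spout every 20 licks over 5 min. Punished licks counted; minimal effective dose reported.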

Mus musculus = experiment: Anxiolytic activity in ip dosed NMRI mouse assessed as behavioral activity for 5 mins by light dark assay; assay type: functional; settings: read-out: MED
How it was run: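 Male NMRI mice, 25–33 g, kept in a dark room and dosed ip 30 min before test, then placed in the centre of the lit area. Over 5 min, time in each area, transitions, and horizontal and vertical activity were recorded. Minimal effective dose by one-way ANOVA with Duncan's test.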

[3] = molecular target: T2, 5-hydroxytryptamine receptor 7 (Homo sapiens, UniProt P34969); experiment: Displacement of [3H]LSD from human recombinant 5HT7 receptor expressed in CHO cells; assay type: cell-based
How it was run: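 Cloned human 5-HT7 receptor from CHO cells, labelled with [3H]LSD; nonspecific binding with 25 µM clozapine. Stopped by filtration on PEI-soaked GF/C filters, then scintillation counting. Ki from two displacement curves of nine concentrations each, run in triplicate.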

[4] = molecular target: T1, 5-hydroxytryptamine receptor 1A (Rattus norvegicus); experiment: Displacement of [3H]8-OH-DPAT from 5HT1A receptor in rat frontal cortex membrane at 10 nM; assay type: cell membranes; how it was run: as §1
[5] = molecular target: T2, 5-hydroxytryptamine receptor 7; experiment: Antagonist activity at human 5HT7A receptor expressed in CHO cells assessed as inhibition of […]-induced cAMP elevation at 10 nM administered before […] challenge; assay type: functional, cell-based; parameters: scale not given: the % may be the effect or the level left
How it was run: (§2)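 CHO cells stably expressing human 5-HT7A, cultured in F12:DMEM with 5% FCS, seeded 24 h ahead. Compounds from 1 mM DMSO stock (final DMSO 0.1%) preincubated 10 min, then 20 min with 10 nM 5-CT at 37 °C. Cells lysed, cAMP by EIA, normalized to BCA protein. The 5-CT-induced level is taken as 100%; six independent experiments.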

[6] = molecular target: T2, 5-hydroxytryptamine receptor 7; experiment: Antagonist activity at human 5HT7A receptor expressed in CHO cells assessed as inhibition of […]-induced cAMP elevation at 1 uM; assay type: functional, cell-based; parameters: scale not given: the % may be the effect or the level left; how it was run: as §2
Rattus norvegicus [7] = organism: Rattus norvegicus; experiment: Metabolic stability in rat; assay type: ADME, organism-based; settings: in vitro

T2 sequence (P34969 whole entry): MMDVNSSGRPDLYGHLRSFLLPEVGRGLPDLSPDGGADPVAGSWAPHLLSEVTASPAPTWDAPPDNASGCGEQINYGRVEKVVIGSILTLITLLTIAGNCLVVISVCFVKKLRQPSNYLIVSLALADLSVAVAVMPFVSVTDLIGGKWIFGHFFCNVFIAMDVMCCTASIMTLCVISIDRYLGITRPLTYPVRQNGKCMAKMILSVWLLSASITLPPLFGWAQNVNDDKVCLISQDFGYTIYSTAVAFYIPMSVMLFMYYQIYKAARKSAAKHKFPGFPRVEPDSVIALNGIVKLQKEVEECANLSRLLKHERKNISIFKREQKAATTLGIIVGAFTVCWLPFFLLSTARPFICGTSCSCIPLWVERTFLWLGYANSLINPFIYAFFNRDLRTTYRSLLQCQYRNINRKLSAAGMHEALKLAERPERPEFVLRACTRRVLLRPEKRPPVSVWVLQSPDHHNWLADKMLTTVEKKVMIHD

| SMILES | Activity [1] [%] | Ki ([3]; read-out: Ki) [nM] | Activity [4] [%] | Activity [5] | Activity [6] [%] | Stability (Rattus norvegicus [7]) [%] | Ki ([3]; read-out: Log Ki (converted)) [nM] | minimal effective dose (Rattus norvegicus [2]) [mg/kg] | minimal effective dose (Mus musculus) [mg/kg] |
| --- | --- | --- | --- | --- | --- | --- | --- | --- | --- |
| CCC1(CCCCN2CCc3sccc3C2)C(=O)Nc2ccccc21 (centres undefined) | 29 | 4.31 | – | – | – | – | – | > 20 | > 10 |
| CC1CCN(CC[C@H]2CCCN2S(=O)(=O)c2cccc(O)c2)CC1 | – | – | – | 80% | > 95 | – | – | – | – |
| CC(C)CC1(CCCCN2CCN(c3cccc(Cl)c3)CC2)C(=O)Nc2ccccc21 (centres undefined) | 12 | 1.8 | – | inactive | > 95 | – | – | 10 | > 10 |
| CCC1(CCCCN2CCN(c3ccccc3OC)CC2)C(=O)N(Cc2ccccc2)c2ccccc21 (centres undefined) | 86 | 6.57 | 32 | – | – | – | – | > 20 | – |
| CCC1(CCCCN2CCN(c3ccccc3OC)CC2)C(=O)Nc2ccccc21 (centres undefined) | 79 | 5.38 | 28 | – | – | – | – | 10 | – |
| O=C1Nc2ccccc2C1CCCCN1CCN(c2cccc(Cl)c2)CC1 (centres undefined) | 40 | 0.49 | 9 | 80% | > 95 | – | – | < 5 | > 10 |
| O=C1Nc2ccc(F)cc2C1CCCCN1CCN(c2ccc(F)cc2)CC1 (centres undefined) | 6 | 3.4 | – | – | – | 40 | – | > 10 | – |
| CCC1(CCCCN2CCc3ccccc3C2)C(=O)Nc2ccccc21 (centres undefined) | 52 | 7.65 | – | – | > 95 | – | – | > 20 | – |
| CCC1(CCCCN2CCN(c3cccc(OC)c3)CC2)C(=O)Nc2ccccc21 (centres undefined) | 33 | 2.55 | 6 | – | – | – | – | > 20 | – |
| CCC1(CCCCN2CC=C(c3ccc(Cl)cc3)CC2)C(=O)Nc2ccccc21 (centres undefined) | 10 | 1.02 | – | inactive | > 95 | – | – | > 20 | – |
| CCC1(CCCCN2CCC(C)CC2)C(=O)Nc2ccccc21 (centres undefined) | 0 | – | – | – | > 95 | – | – | – | – |
| COc1ccccc1N1CCN(CCCCC23CCCc4cccc(c42)NC3=O)CC1 (centres undefined) | – | – | – | – | – | – | 2.14 | – | – |
| CCC1(CCCCN2CC=C(c3ccc(F)cc3)CC2)C(=O)Nc2ccccc21 (centres undefined) | 19 | 1.19 | – | – | > 95 | – | – | 20 | – |
| CCC1(CCCCN2CCC(c3ccc(F)cc3)CC2)C(=O)Nc2ccccc21 (centres undefined) | 11 | 5.3 | – | – | – | – | – | 20 | > 10 |
| CCC1(CCCCN2CCN(c3ccccc3)CC2)C(=O)N(C)c2ccccc21 (centres undefined) | 42 | 33.4 | 12 | – | – | – | – | 20 | – |
| CCC1(CCCCN2CCN(c3ccccc3)CC2)C(=O)Nc2ccccc21 (centres undefined) | 26 | 2.07 | 6 | – | – | – | – | 10 | – |
| O=C1Nc2ccc(F)cc2C1CCCCN1CCN(c2cccc(Cl)c2)CC1 (centres undefined) | 43 | 1.96 | – | – | – | – | – | > 20 | – |

More lines, main results first:

| Activity [1] [%] | Ki ([3]; read-out: Ki) [nM] | Activity [4] [%] | Activity [5] | Activity [6] [%] | Stability (Rattus norvegicus [7]) [%] | Ki ([3]; read-out: Log Ki (converted)) [nM] | SMILES | minimal effective dose (Rattus norvegicus [2]) [mg/kg] | minimal effective dose (Mus musculus) [mg/kg] |
| --- | --- | --- | --- | --- | --- | --- | --- | --- | --- |
| 24 | 2.11 | – | – | – | – | – | CCC1(CCCCN2CCN(c3cccc(Cl)c3)CC2)C(=O)Nc2ccc(F)cc21 (centres undefined) | < 5 | > 10 |
| 7 | 1.5 | – | – | – | – | – | CCC1(CCCCN2CCN(c3ccc(F)cc3)CC2)C(=O)Nc2ccc(F)cc21 (centres undefined) | > 20 | – |
| 0 | 6.99 | – | – | – | – | – | CCC1(CCCCN2CCN(c3ccc(Cl)cc3)CC2)C(=O)Nc2cc(F)c(Cl)cc21 (centres undefined) | – | – |
| 37 | 0.67 | 11 | – | – | – | – | CCC1(CCCCN2CCN(c3cccc(Cl)c3)CC2)C(=O)Nc2cc(F)ccc21 (centres undefined) | > 20 | – |
| 16 | 9.07 | – | – | – | – | – | CCC1(CCCCN2CCN(c3cccc(Cl)c3)CC2)C(=O)Nc2cc(F)c(Cl)cc21 (centres undefined) | 20 | – |
| 10 | 0.43 | 12 | – | – | – | – | CCC1(CCCCN2CCN(c3ccc(F)cc3)CC2)C(=O)Nc2ccccc21 (centres undefined) | 10 | < 1 |
| 9 | 2.81 | – | – | – | – | – | CCC1(CCCCN2CCN(c3ccc(Cl)cc3)CC2)C(=O)Nc2ccc(F)cc21 (centres undefined) | > 20 | > 10 |
| 18 | 8.27 | – | – | – | – | – | CCC1(CCCCN2CCN(c3cccc(Cl)c3)CC2)C(=O)Nc2ccc(Cl)cc21 (centres undefined) | > 20 | – |
| 31 | 4.75 | – | – | – | – | – | CCC1(CCCCN2CCN(c3cccc(Cl)c3)CC2)C(=O)Nc2c(Cl)cc(F)cc21 (centres undefined) | > 20 | > 10 |
| 51 | 5.11 | 9 | – | – | – | – | CCC1(CCCCN2CCN(c3ccccc3Cl)CC2)C(=O)Nc2ccccc21 (centres undefined) | > 20 | – |
| 0 | 5.97 | – | – | – | – | – | CCC1(CCCCN2CCN(c3ccc(Cl)cc3)CC2)C(=O)Nc2c(Cl)cc(F)cc21 (centres undefined) | > 20 | – |
| 91 | 21 | 57 | – | – | – | – | CCC1(CCCN2CCN(c3cccc(Cl)c3)CC2)C(=O)Nc2ccccc21 (centres undefined) | > 20 | 3 |
| 7 | 9.46 | – | – | – | – | – | CCC1(CCCCN2CCN(c3cccc(Cl)c3)CC2)C(=O)Nc2c(Cl)cc(Cl)cc21 (centres undefined) | > 20 | – |
| 5 | 10.1 | – | – | – | 76 | – | CCC1(CCCCN2CCN(c3ccc(Cl)cc3)CC2)C(=O)Nc2c(Cl)cc(Cl)cc21 (centres undefined) | < 5 | < 1 |
| 24 | 25.4 | 3 | – | – | – | – | CCC1(CCCCN2CCN(c3ccc(OC)cc3)CC2)C(=O)Nc2ccccc21 (centres undefined) | > 20 | – |
| 14 | 0.6 | 0 | – | – | – | – | CCC1(CCCCN2CCN(c3ccc(F)c(Cl)c3)CC2)C(=O)Nc2ccccc21 (centres undefined) | > 20 | – |
| 11 | 0.63 | 0 | – | – | – | – | CCC1(CCCCN2CCN(c3ccc(Cl)c(Cl)c3)CC2)C(=O)Nc2ccccc21 (centres undefined) | > 20 | – |
| 43 | 1.45 | 12 | 20% | > 95 | – | – | CCC1(CCCCCN2CCN(c3cccc(Cl)c3)CC2)C(=O)Nc2ccccc21 (centres undefined) | > 10 | > 10 |
| 11 | 0.66 | 0 | 40% | > 95 | – | – | CCC1(CCCCN2CCN(c3ccc(C)c(Cl)c3)CC2)C(=O)Nc2ccccc21 (centres undefined) | > 20 | – |
| 11 | 0.38 | 2 | – | – | 9 | – | CCC1(CCCCN2CCN(c3ccc(Cl)cc3)CC2)C(=O)Nc2ccccc21 (centres undefined) | 10 | > 10 |
| 11 | 1.24 | 0 | – | – | – | – | CCC1(CCCCCN2CCN(c3ccc(Cl)cc3)CC2)C(=O)Nc2ccccc21 (centres undefined) | > 20 | – |
| 42 | 0.41 | 11 | 40% | > 95 | 4 | – | CCC1(CCCCN2CCN(c3cccc(Cl)c3)CC2)C(=O)Nc2ccccc21 (centres undefined) | > 20 | > 10 |
| 0 | 3.72 | – | – | – | – | – | CCC1(CCCCN2CCN(c3ccc(Cl)cc3)CC2)C(=O)Nc2ccc(Cl)cc21 (centres undefined) | > 20 | – |
